Results as given in ChEMBL document CHEMBL2146464, “Structure-activity relationship study of nitrosopyrimidines acting as antifungal agents” (Bioorg Med Chem, 2012).
In brackets after ≈: the same amount, converted by molar mass. Activity calls are given as the source filed them. The calls are words filed in the database; no cut-off is given here.

What was measured:
[1] = tested on: Candida albicans; assay: Antifungal activity against Candida albicans ATCC 10231 after 48 hrs by NCCLS broth microdilution method; type: functional; settings: ATCC 10231, 48 h, read-out: MIC100
Summary of the method: (§1)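 Yeast MIC by NCCLS M27-A3 broth microdilution in RPMI-1640 buffered to pH 7.0 with MOPS. Twofold dilutions of 250–0.98 µg/mL, final DMSO ≤1%. Inoculum 1–5 × 10³ CFU/mL. Incubated at 30 °C in a moist dark chamber. Read visually at 48 h. MIC100 is the lowest concentration with no visible growth versus drug-free control.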

[2] = tested on: Candida tropicalis; assay: Antifungal activity against Candida tropicalis by microplate reader analysis; type: functional
[3] = tested on: Candida tropicalis; assay: Antifungal activity against Candida tropicalis assessed as growth inhibition at 3.9 ug/mL by microplate reader analysis; type: functional; settings: read-out: GI
[4] = tested on: Candida albicans; assay: Antifungal activity against Candida albicans ATCC 10231 assessed as growth inhibition at 15.6 ug/mL after 24 hrs by microplate reader analysis; type: functional; settings: ATCC 10231, 24 h, read-out: GI
Summary of the method: (§2)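 96-well RPMI-1640 wells with compound at final 250–0.98 µg/mL (DMSO ≤1%). Inoculum 100 µL, 1–5 × 10³ CFU/mL, 200 µL final. Each well includes growth (DMSO, no compound) and sterility controls. % inhibition = 100 − (CTW−SCW)/(GCW−SCW) × 100, run in duplicate.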

[5] = tested on: Candida albicans; assay: Antifungal activity against Candida albicans ATCC 10231 assessed as growth inhibition at 250 ug/mL after 24 hrs by microplate reader analysis; type: functional; settings: ATCC 10231, 24 h, read-out: GI; summary of the method: as §2
[6] = tested on: Cryptococcus neoformans; assay: Antifungal activity against Cryptococcus neoformans ATCC 32264 assessed as growth inhibition at 250 ug/mL after 48 hrs by microplate reader analysis; type: functional; settings: ATCC 32264, 48 h, read-out: GI
Summary of the method: (§3)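 Microplate growth-inhibition assay in RPMI-1640, compound at final 250–0.98 µg/mL (DMSO ≤1%). Inoculum 1–5 × 10³ CFU/mL. Sterility and DMSO growth controls included. Percent inhibition is computed from blank-corrected OD relative to the growth control, tested in duplicate.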

[7] = tested on: Candida tropicalis; assay: Antifungal activity against Candida tropicalis assessed as growth inhibition at 250 ug/mL by microplate reader analysis; type: functional; settings: read-out: GI
[8] = tested on: Trichophyton mentagrophytes; assay: Antifungal activity against Trichophyton mentagrophytes ATCC 9972 at 0.98 to 250 ug/mL by NCCLS broth microdilution method; type: functional, organism-based
Summary of the method: (§4)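 MIC by broth microdilution per NCCLS M27-A3/M38-A2 in RPMI-1640 buffered to pH 7.0 with MOPS. Twofold dilutions from 250–0.98 µg/mL, final DMSO ≤1%. Inoculum 1–5 × 10³ CFU/mL. Incubated in a moist dark chamber, 30 °C for Aspergillus and 28–30 °C for dermatophytes. Read visually when control growth allowed. Endpoint is the lowest concentration giving total inhibition of visible growth (MIC100).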

[9] = tested on: Cryptococcus neoformans; assay: Antifungal activity against Cryptococcus neoformans ATCC 32264 assessed as growth inhibition at 125 ug/mL after 48 hrs by microplate reader analysis; type: functional; settings: ATCC 32264, 48 h, read-out: GI; summary of the method: as §3
[10] = tested on: Cryptococcus neoformans; assay: Antifungal activity against Cryptococcus neoformans ATCC 32264 after 48 hrs by NCCLS broth microdilution method; type: functional; settings: ATCC 32264, 48 h, read-out: MIC100; summary of the method: as §1
[11] = tested on: Candida tropicalis; assay: Antifungal activity against Candida tropicalis assessed as growth inhibition at 62.5 ug/mL by microplate reader analysis; type: functional; settings: read-out: GI
[12] = tested on: Candida tropicalis; assay: Antifungal activity against Candida tropicalis assessed as growth inhibition at 31.25 ug/mL by microplate reader analysis; type: functional; settings: read-out: GI
[13] = tested on: Candida albicans; assay: Antifungal activity against Candida albicans ATCC 10231 assessed as growth inhibition at 7.8 ug/mL after 24 hrs by microplate reader analysis; type: functional; settings: ATCC 10231, 24 h, read-out: GI; summary of the method: as §2
[14] = tested on: Cryptococcus neoformans; assay: Antifungal activity against Cryptococcus neoformans ATCC 32264 after 48 hrs by microplate reader analysis; type: functional; settings: ATCC 32264, 48 h; summary of the method: as §3
[15] = tested on: Cryptococcus neoformans; assay: Antifungal activity against Cryptococcus neoformans ATCC 32264 assessed as growth inhibition at 7.8 ug/mL after 48 hrs by microplate reader analysis; type: functional; settings: ATCC 32264, 48 h, read-out: GI; summary of the method: as §3
[16] = tested on: Cryptococcus neoformans; assay: Antifungal activity against Cryptococcus neoformans ATCC 32264 assessed as growth inhibition at 62.5 ug/mL after 48 hrs by microplate reader analysis; type: functional; settings: ATCC 32264, 48 h, read-out: GI; summary of the method: as §3
[17] = tested on: Candida albicans; assay: Antifungal activity against Candida albicans ATCC 10231 assessed as growth inhibition at 125 ug/mL after 24 hrs by microplate reader analysis; type: functional; settings: ATCC 10231, 24 h, read-out: GI; summary of the method: as §2
[18] = tested on: Candida tropicalis; assay: Antifungal activity against Candida tropicalis after 48 hrs by NCCLS broth microdilution method; type: functional; settings: read-out: MIC100; summary of the method: as §1
[19] = tested on: Candida albicans; assay: Antifungal activity against Candida albicans ATCC 10231 assessed as growth inhibition at 31.25 ug/mL after 24 hrs by microplate reader analysis; type: functional; settings: ATCC 10231, 24 h, read-out: GI; summary of the method: as §2
[20] = tested on: Candida albicans; assay: Fungicidal activity against Candida albicans ATCC 10231 at 0.98 to 250 ug/mL after 48 hrs by agar plate dilution method; type: functional, organism-based
Summary of the method: (§5)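 MFC: after the microdilution MIC, material from each clear well was plated onto RPMI-1640 agar buffered with MOPS. Plates incubated at 30 °C and read after 48 h. MFC is the lowest concentration giving total inhibition of visible growth.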

[21] = tested on: Cryptococcus neoformans; assay: Antifungal activity against Cryptococcus neoformans ATCC 32264 assessed as growth inhibition at 3.9 ug/mL after 48 hrs by microplate reader analysis; type: functional; settings: ATCC 32264, 48 h, read-out: GI; summary of the method: as §3
[22] = tested on: Aspergillus fumigatus; assay: Antifungal activity against Aspergillus fumigatus ATCC 26934 at 0.98 to 250 ug/mL by NCCLS broth microdilution method; type: functional, organism-based; summary of the method: as §4
[23] = tested on: Trichophyton rubrum; assay: Antifungal activity against Trichophyton rubrum CCC 110 at 0.98 to 250 ug/mL by NCCLS broth microdilution method; type: functional, organism-based; summary of the method: as §4
[24] = tested on: Aspergillus niger; assay: Antifungal activity against Aspergillus niger ATCC 9029 at 0.98 to 250 ug/mL by NCCLS broth microdilution method; type: functional, organism-based; summary of the method: as §4
[25] = tested on: Candida albicans; assay: Antifungal activity against Candida albicans ATCC 10231 assessed as growth inhibition at 62.5 ug/mL after 24 hrs by microplate reader analysis; type: functional; settings: ATCC 10231, 24 h, read-out: GI; summary of the method: as §2
[26] = tested on: Nannizzia gypsea; assay: Antifungal activity against Microsporum gypseum CCC 115 at 0.98 to 250 ug/mL by NCCLS broth microdilution method; type: functional, organism-based; summary of the method: as §4
[27] = Acute toxicity in bony fish assessed as mortality at 3 ug/mL after 96 hrs; settings: actinopterygii; read-out: Activity
Summary of the method: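 Guppy (Poecilia reticulata) acute static exposure: 10 fish per concentration in 2 L wide-mouthed jars holding the test solution. Compounds were added from […] to give the final concentrations. Dead fish were counted and removed every 24 h, with general condition noted; percentage mortality was scored at 96 h. Two experiments, each in triplicate.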

[28] = tested on: Candida tropicalis; assay: Antifungal activity against Candida tropicalis assessed as growth inhibition at 125 ug/mL by microplate reader analysis; type: functional; settings: read-out: GI
[29] = tested on: Candida tropicalis; assay: Fungicidal activity against Candida tropicalis at 0.98 to 250 ug/mL after 48 hrs by agar plate dilution method; type: functional, organism-based; summary of the method: as §5
[30] = tested on: Cryptococcus neoformans; assay: Antifungal activity against Cryptococcus neoformans ATCC 32264 assessed as growth inhibition at 15.6 ug/mL after 48 hrs by microplate reader analysis; type: functional; settings: ATCC 32264, 48 h, read-out: GI; summary of the method: as §3
[31] = tested on: Candida albicans; assay: Antifungal activity against Candida albicans ATCC 10231 assessed as growth inhibition at 3.9 ug/mL after 24 hrs by microplate reader analysis; type: functional; settings: ATCC 10231, 24 h, read-out: GI; summary of the method: as §2
[32] = tested on: Aspergillus flavus; assay: Antifungal activity against Aspergillus flavus ATCC 9170 at 0.98 to 250 ug/mL by NCCLS broth microdilution method; type: functional, organism-based; summary of the method: as §4
[33] = tested on: Cryptococcus neoformans; assay: Antifungal activity against Cryptococcus neoformans ATCC 32264 assessed as growth inhibition at 31.25 ug/mL after 48 hrs by microplate reader analysis; type: functional; settings: ATCC 32264, 48 h, read-out: GI; summary of the method: as §3
[34] = tested on: Candida albicans; assay: Antifungal activity against Candida albicans ATCC 10231 after 24 hrs by microplate reader analysis; type: functional; settings: ATCC 10231, 24 h; summary of the method: as §2
[35] = tested on: Candida tropicalis; assay: Antifungal activity against Candida tropicalis assessed as growth inhibition at 7.8 ug/mL by microplate reader analysis; type: functional; settings: read-out: GI
[36] = tested on: Candida tropicalis; assay: Antifungal activity against Candida tropicalis assessed as growth inhibition at 15.6 ug/mL by microplate reader analysis; type: functional; settings: read-out: GI
[37] = tested on: Cryptococcus neoformans; assay: Fungicidal activity against Cryptococcus neoformans ATCC 32264 at 0.98 to 250 ug/mL after 48 hrs by agar plate dilution method; type: functional, organism-based; summary of the method: as §5

COc1nc(N)nc2c1ncn2C12CC3CC(CC(C3)C1)C2
MIC [1]: 250 µg/mL (≈ 835 µM) | MIC50 [2]: 62.5 µg/mL (≈ 209 µM) | inhibition of growth at 3.9 µg/mL [3]: 36.4% | inhibition of growth at 15.6 µg/mL [4]: 34.3% | inhibition of growth at 250 µg/mL [5]: 100% | inhibition of growth at 250 µg/mL [6]: 100% | inhibition of growth at 250 µg/mL [7]: 100% | Activity [8]: inactive | inhibition of growth at 125 µg/mL [9]: 88% | MIC [10]: 250 µg/mL (≈ 835 µM) | inhibition of growth at 62.5 µg/mL [11]: 53.3% | inhibition of growth at 31.25 µg/mL [12]: 47.3% | inhibition of growth at 7.8 µg/mL [13]: 23.2% | MIC50 [14]: 31.2 µg/mL (≈ 104 µM) | inhibition of growth at 7.8 µg/mL [15]: 9.5% | inhibition of growth at 62.5 µg/mL [16]: 51.1% | inhibition of growth at 125 µg/mL [17]: 86.8% | MIC [18]: 250 µg/mL (≈ 835 µM) | inhibition of growth at 31.25 µg/mL [19]: 38.9% | Activity [20]: inactive | inhibition of growth at 3.9 µg/mL [21]: 0% | Activity [22]: inactive | Activity [23]: inactive | Activity [24]: inactive | inhibition of growth at 62.5 µg/mL [25]: 43.4% | Activity [26]: inactive | mortality at 96 h, 3 ug/mL [27]: 0% | inhibition of growth at 125 µg/mL [28]: 81.2% | Activity [29]: inactive | inhibition of growth at 15.6 µg/mL [30]: 39.2% | inhibition of growth at 3.9 µg/mL [31]: 29.3% | Activity [32]: inactive | inhibition of growth at 31.25 µg/mL [33]: 56.9% | MIC50 [34]: 62.5 µg/mL (≈ 209 µM) | inhibition of growth at 7.8 µg/mL [35]: 34.5% | inhibition of growth at 15.6 µg/mL [36]: 41.5% | Activity [37]: inactive
